In one series the test system is WT HIV-1 NL4-3. It is filed as cell-based. The settings on record: MT-4 cells.
Series [1] concerns HIV-1 NL4-3 integrase Y143C. The series is classed as cell-based. The settings on record: MT-4 cells; IN substitution Y143C.
Series [2] relates to HIV-1 NL4-3 integrase N155H. It is filed as cell-based. The settings on record: MT-4 cells; IN substitution N155H.
For series [3], the system named is HIV-1 NL4-3 integrase E92Q/N155H. The series is classed as cell-based. The settings on record: MT-4 cells; IN substitutions E92Q/N155H.
Series [4] has as its system HIV-1 NL4-3 integrase T66I. The series is classed as cell-based. The settings on record: MT-4 cells; IN substitution T66I.
In series [5] the test system is HIV-1 (Group M) isolate 92RW016, subtype A. In words: Antiviral assay in fresh human PBMCs. It is filed as cell-based.
Series [6] concerns HIV-1 (Group M) isolate 91US004, subtype B. In words: Antiviral assay in fresh human PBMCs. The series is classed as cell-based.
Series [7] has as its system HIV-1 (Group M) isolate 98IN022, subtype C. As to the kind of experiment: Antiviral assay in fresh human PBMCs. It is filed as cell-based.
For series [8], the system named is HIV-1 (Group M) isolate 93UG067, subtype D. In words: Antiviral assay in fresh human PBMCs. The series is classed as cell-based.
For series [9], the system named is HIV-1 (Group M) isolate CMU08, subtype E. As to the kind of experiment: Antiviral assay in fresh human PBMCs. The series is classed as cell-based.
The subject of series [10] is HIV-1 (Group M) isolate 93BR029, subtype F. In words: Antiviral assay in fresh human PBMCs. The series is classed as cell-based.
Series [11] concerns HIV-1 (Group M) isolate G3, subtype G. As to the kind of experiment: Antiviral assay in fresh human PBMCs. The series is classed as cell-based.
The test system of series [12] is HIV-1 (Group M) isolate CDC310342, CRF02-AG. As to the kind of experiment: Antiviral assay in fresh human PBMCs. It is filed as cell-based.
The next series concerns HIV-2 isolate CDC310319. As to the kind of experiment: Antiviral assay in fresh human PBMCs. It is filed as cell-based. Put shortly: (§1)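 Freshly isolated human PBMCs are infected with virus and cultured with test compound. Replication is measured as reverse transcriptase activity in culture supernatants, using a microtiter plate-based RT reaction. EC50 is the concentration giving 50% inhibition, as the mean of three determinations. CC50 is measured in parallel with the tetrazolium dye MTS, and therapeutic index = CC50/EC50.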

The test system of the next series is SIV isolate MAC251. As to the kind of experiment: Antiviral assay in fresh human PBMCs. The series is classed as cell-based. The following applies: PBMC. Put shortly: as §1
Series [13] relates to HIV-1, HIV-2 and SIV isolates. In words: Antiviral assay in PBMCs, all isolates together. The following applies: PBMC, read-out: mean EC50 (± SD), all isolates. The series is classed as cell-based.
Series [14] can be described thus: Cytotoxicity in human PBMC cultures. It is filed as cell-based. The following applies: peripheral blood mononuclear cells (PBMCs). Put shortly:
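Freshly isolated human PBMCs are cultured with test compound. Viability is read out with the tetrazolium-based dye MTS, and CC50 is derived from that read-out.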

Series [15] concerns HIV-1 NL4-3 integrase Q148R. It is filed as cell-based. The settings on record: MT-4 cells; IN substitution Q148R.
A short description of series [16]: In vitro human liver microsome stability. The series is classed as in vitro ADME.
The next series deals with CYP3A4 (Homo sapiens, UniProt P08684). As to the kind of experiment: Cytochrome P-450 isozyme inhibition assay in human liver microsomes. It is filed as in vitro ADME.
CYP3A4, sequence (P08684 whole entry): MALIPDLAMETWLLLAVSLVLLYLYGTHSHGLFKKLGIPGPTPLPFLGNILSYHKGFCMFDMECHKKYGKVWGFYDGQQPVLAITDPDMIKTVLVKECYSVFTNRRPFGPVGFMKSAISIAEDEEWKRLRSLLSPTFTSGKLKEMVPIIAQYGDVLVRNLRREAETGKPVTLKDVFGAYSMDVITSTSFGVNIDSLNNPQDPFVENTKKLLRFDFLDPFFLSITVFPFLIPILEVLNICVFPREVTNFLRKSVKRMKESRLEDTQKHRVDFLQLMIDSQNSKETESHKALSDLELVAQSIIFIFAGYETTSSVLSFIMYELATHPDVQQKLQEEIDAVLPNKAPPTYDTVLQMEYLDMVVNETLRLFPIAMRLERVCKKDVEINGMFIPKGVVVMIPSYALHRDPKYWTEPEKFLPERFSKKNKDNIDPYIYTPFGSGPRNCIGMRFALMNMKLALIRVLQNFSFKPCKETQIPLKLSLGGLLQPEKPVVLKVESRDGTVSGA
A further series addresses CYP2D6 (Homo sapiens, UniProt P10635). The description is as above. It is filed as in vitro ADME.
The target in another series is CYP2C8 (Homo sapiens, UniProt P10632). The series is described as above. It is filed as in vitro ADME.
CYP2C8, sequence (P10632 whole entry): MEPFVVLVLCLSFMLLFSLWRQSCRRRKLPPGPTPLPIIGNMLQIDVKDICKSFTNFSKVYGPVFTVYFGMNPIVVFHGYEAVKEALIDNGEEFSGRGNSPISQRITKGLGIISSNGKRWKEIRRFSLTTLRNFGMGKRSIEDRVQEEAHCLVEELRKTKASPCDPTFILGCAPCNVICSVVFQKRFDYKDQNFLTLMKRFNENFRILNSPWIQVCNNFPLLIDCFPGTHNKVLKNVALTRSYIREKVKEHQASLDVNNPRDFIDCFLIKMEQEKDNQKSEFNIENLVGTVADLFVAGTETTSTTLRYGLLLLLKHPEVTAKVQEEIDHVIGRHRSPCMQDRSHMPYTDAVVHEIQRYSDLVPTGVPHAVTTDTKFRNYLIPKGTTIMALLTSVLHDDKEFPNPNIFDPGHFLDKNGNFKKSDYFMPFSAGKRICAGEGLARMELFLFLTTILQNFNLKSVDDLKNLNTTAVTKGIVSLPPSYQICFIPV
For another series, the target named is CYP2C9 (Homo sapiens, UniProt P11712). The series is described as above. It is filed as in vitro ADME.
CYP2C9, sequence (P11712 whole entry): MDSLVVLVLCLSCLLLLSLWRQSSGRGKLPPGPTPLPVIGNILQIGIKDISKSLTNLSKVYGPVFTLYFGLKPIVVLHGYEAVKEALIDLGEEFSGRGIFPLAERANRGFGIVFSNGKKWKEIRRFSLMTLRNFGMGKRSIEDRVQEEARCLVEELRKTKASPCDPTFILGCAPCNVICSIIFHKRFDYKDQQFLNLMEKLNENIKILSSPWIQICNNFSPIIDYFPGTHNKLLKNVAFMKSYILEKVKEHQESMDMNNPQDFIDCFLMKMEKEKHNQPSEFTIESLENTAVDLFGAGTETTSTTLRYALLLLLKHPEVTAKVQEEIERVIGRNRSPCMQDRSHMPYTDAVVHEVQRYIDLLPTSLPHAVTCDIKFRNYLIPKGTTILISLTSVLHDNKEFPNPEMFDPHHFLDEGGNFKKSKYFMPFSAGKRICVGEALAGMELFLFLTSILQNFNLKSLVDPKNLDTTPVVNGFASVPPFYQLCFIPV
A further series addresses CYP2C19 (Homo sapiens, UniProt P33261). The description is as above. It is filed as in vitro ADME.
In series [17] the test system is CYP isozymes (3A4, 2D6, 2C8, 2C9, 2C19). As to the kind of experiment: Activation of CYP isozymes. The series is classed as in vitro ADME. The settings on record: human liver microsomes; CYP 3A4, 2D6, 2C8, 2C9, 2C19.
For series [18], the system named is UGT in pooled human liver microsomes (UGT 1A1, 1A4, 1A6, 1A9 and 2B7). In words: UGT substrate activity in pooled human liver microsomes. The series is classed as in vitro ADME.
The target of another series is UGT1A1 (Homo sapiens, UniProt P22309). In words: UGT substrate activity with cDNA-expressed isozyme. It is filed as in vitro ADME. The following applies: UGT1A1 (BD Biosciences); HPLC.
UGT1A1, sequence (P22309 26-533): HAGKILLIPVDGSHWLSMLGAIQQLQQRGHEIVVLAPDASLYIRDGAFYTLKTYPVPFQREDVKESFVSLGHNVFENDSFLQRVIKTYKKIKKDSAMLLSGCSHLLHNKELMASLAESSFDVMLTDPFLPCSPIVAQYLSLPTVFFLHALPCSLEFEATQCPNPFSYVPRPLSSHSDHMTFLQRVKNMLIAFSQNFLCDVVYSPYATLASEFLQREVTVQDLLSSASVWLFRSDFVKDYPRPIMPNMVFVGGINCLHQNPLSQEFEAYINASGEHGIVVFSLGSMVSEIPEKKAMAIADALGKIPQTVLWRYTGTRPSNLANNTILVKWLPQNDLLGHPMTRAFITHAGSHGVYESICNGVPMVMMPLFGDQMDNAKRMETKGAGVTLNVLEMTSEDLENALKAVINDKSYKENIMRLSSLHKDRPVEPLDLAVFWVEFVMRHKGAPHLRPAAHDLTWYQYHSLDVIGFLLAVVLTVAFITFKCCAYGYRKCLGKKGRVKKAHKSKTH
The next series has as its target UGT1A3 (Homo sapiens, UniProt P35503). As to the kind of experiment: UGT substrate activity with cDNA-expressed isozyme. The series is classed as in vitro ADME. The settings on record: UGT1A3 (BD Biosciences); HPLC.
In the next series the target is UGT1A4 (Homo sapiens, UniProt P22310). In words: UGT inhibition study with trifluoperazine as substrate. It is filed as in vitro ADME. The following applies: human liver microsomes. The gist of the method: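 Pooled human liver microsomes (0.2 mg/mL protein) were held with alamethicin (0.024 mg/mg protein) in 100 mM potassium phosphate, pH 7.4, with 5 mM MgCl2 at 0 °C for 15 min. Test compound in DMSO (0 to 300 μM) and trifluoperazine substrate were added, with organic solvent <1.6%. Mixtures were preincubated 3 min at 37 °C, then started with UDPGA (final 4 mM) and run 15 min. Acetonitrile stop, centrifugation, HPLC-UV of supernatant.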
UGT1A4, sequence (P22310 29-534): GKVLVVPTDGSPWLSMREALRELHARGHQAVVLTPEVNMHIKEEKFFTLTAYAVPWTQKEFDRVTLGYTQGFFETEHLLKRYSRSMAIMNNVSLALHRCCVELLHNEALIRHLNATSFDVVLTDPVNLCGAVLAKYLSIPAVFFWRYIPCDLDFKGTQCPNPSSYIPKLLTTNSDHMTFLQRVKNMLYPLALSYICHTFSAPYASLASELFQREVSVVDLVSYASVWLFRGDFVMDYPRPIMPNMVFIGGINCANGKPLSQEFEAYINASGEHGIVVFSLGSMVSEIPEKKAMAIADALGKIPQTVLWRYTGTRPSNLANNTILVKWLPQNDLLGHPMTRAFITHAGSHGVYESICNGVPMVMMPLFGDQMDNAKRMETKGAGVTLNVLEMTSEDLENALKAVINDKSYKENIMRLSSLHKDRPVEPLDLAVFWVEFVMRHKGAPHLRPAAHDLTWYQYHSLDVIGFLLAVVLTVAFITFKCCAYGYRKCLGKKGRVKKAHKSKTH

The next series concerns UGT isozymes. In words: Activation of UGT isozymes in human liver microsomes. The series is classed as in vitro ADME. The settings on record: kinetic studies in human liver microsomes.
Where [19] appears, read: Human immunodeficiency virus 1, PBMC, in Homo sapiens, read-out: EC50 (± SD).

pEC50, pIC50: −log10 of the molar value. Like-named read-outs stand apart in the source and are kept apart here.

CYP2D6, sequence (P10635 whole entry): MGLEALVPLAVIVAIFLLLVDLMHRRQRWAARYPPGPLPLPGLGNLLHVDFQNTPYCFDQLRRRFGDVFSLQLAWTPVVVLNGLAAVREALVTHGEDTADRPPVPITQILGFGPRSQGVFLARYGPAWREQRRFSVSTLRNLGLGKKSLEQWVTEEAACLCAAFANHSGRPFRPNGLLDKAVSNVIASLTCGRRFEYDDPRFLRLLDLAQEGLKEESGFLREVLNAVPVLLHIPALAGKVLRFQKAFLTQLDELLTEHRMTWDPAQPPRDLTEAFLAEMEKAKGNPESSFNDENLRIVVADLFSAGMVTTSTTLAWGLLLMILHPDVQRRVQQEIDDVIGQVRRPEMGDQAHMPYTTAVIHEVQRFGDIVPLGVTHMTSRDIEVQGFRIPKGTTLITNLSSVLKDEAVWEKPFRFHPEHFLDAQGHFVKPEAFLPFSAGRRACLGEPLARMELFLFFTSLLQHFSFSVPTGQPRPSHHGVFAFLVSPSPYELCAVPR
CYP2C19, sequence (P33261 whole entry): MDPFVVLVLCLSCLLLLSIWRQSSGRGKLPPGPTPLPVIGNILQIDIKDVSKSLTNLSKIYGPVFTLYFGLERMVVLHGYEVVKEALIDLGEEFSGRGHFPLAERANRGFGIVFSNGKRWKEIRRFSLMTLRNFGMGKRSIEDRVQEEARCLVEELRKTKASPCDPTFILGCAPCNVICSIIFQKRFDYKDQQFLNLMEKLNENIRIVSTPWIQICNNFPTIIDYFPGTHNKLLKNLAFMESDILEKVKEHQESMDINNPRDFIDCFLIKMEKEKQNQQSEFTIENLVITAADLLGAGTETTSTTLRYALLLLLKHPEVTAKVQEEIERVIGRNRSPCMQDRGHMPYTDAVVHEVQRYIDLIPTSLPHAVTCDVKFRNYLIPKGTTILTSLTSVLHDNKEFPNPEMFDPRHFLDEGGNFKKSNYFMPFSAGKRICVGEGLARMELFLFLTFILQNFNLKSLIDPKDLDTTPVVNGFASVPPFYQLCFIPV
UGT1A3, sequence (P35503 29-534): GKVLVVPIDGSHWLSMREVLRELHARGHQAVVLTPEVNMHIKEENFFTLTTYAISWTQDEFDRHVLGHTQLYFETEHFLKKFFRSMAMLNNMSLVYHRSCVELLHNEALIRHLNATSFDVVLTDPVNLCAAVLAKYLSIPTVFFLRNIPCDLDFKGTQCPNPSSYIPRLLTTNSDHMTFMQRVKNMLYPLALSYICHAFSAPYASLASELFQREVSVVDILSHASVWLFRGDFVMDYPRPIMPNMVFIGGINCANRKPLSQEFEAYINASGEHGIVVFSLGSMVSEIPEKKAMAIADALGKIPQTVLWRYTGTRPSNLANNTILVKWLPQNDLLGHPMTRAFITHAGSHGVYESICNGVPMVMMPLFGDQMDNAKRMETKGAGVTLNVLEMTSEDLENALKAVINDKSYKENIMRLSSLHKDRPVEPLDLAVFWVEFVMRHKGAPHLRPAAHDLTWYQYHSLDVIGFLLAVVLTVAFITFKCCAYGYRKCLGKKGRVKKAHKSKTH

On to `Cc1cn([C@H]2C[C@H](N=[N+]=[N-])[C@@H](CO)O2)c(=O)[nH]c1=O` [AZT], for which the “EC50 fold change compared to wild-type virus” value (“EC50 fold change” for short) in the series on WT HIV-1 NL4-3 was determined as 1.0; in [1], 1.18; in series [2] it was 3.29; in series [3] it was 3.45; in series [4], 1.0.

As for `O=C(C=C(O)c1cc(Cc2c(F)cccc2F)cn(Cc2ccccc2F)c1=O)C(=O)NN1CCCC1=O` [Compound 1, 4-(5-(2,6-difluorobenzyl)-1-(2-fluorobenzyl)-2-oxo-1,2-dihydropyridin-3-yl)-4-hydroxy-2-oxo-N-(2-oxopyrrolidin-1-yl)but-3-enamide], the pEC50 in [5] (setting [19]) is 7.68; in series [6] (setting [19]), 8.16; in series [7] (setting [19]), 7.53; in [8] (setting [19]), 7.31; in series [9] (setting [19]), 7.28; in [10] (setting [19]) it was 7.74. In addition, the pEC50 in series [11] (setting [19]) was 7.46; in [12] (setting [19]) it was 7.48; in the series with HIV-2 isolate CDC310319 (Human immunodeficiency virus 2, PBMC, in Homo sapiens, read-out: EC50 (± SD)), 7.07; in the series on SIV isolate MAC251 (Simian immunodeficiency virus, in Homo sapiens, read-out: EC50 (± SD)) it was 7.72; in [13] it was 7.46. Besides, the “Therapeutic Index (CC50/EC50)” value in series [5] (PBMC, isolate 92RW016, subtype A) is 4,625; in series [6] (PBMC, isolate 91US004, subtype B) it was 13,962; in series [7] (PBMC, isolate 98IN022, subtype C), 3,228; in series [8] (PBMC, isolate 93UG067, subtype D), 1,984; in series [9] (PBMC, isolate CMU08, subtype E) it was 1,836; in series [10] (PBMC, isolate 93BR029, subtype F), 5,257. In addition, the “Therapeutic Index (CC50/EC50)” value is on record as 2,756 in series [11] (PBMC, isolate G3, subtype G); 2,880 in series [12] (PBMC, isolate CDC310342, CRF02-AG); 1,119 with HIV-2 isolate CDC310319 (PBMC, HIV-2 isolate CDC310319); 5,037 in the series on SIV isolate MAC251 (SIV isolate MAC251). This molecule registered a CC50 in series [14] of 96200 nM. Moreover, the “EC50 fold change” value turned out to be 1.0 in the series with WT HIV-1 NL4-3; 1.87 in [1]; 8.20 in series [2]; 18.8 in series [15]; 6.13 in series [3]; 5.20 in series [4]. Also, the “stability in pooled human liver microsomes” value in [16] (50 μM, 0.5 mg/mL protein, NADPH, 37 °C) is listed as “relatively stable”. The negative-log IC50 (pIC50) at CYP3A4, at CYP2D6, against CYP2C8, against CYP2C9 and on CYP2C19 was under 3.70 throughout. For the same molecule, the inhibition at 30 min, 200 μM on CYP2C9 (human, liver microsomes, pH 7.4, probe tolbutamide 500 μM) turned out to be 15.5%. The “activation of CYP isozymes” value in series [17] is on record as “not an activator”. For the same molecule, the “Glucuronide (formed)” value (in series [18]; on UGT1A1; at UGT1A3) was “None^a” in each case. For the same molecule, the “inhibition of UGT1A4” value at UGT1A4 is “not an inhibitor”. The “activation of UGT isozymes” value with UGT isozymes is “no indication of the activation”.

Turning to `COc1cc2c(cc1Cc1cccc(Cl)c1F)c(=O)c(C(=O)O)cn2[C@H](CO)C(C)C` [Elvitegravir, elvitegravir], the “EC50 fold change” value in the series on WT HIV-1 NL4-3 was determined as 1.0; in series [1], 46.7; in [2], 200; in [15], 96.1; in series [3], 134; in series [4] it was 5.5.

Regarding `C[C@]12CC[C@@H]3c4ccc(O)cc4CC[C@H]3[C@@H]1CC[C@@H]2O` [Estradiol, reference compound], the “Glucuronide (formed)” value is reported as “Glucuronides (two)” in series [18] and “Glucuronide” at UGT1A1.

On to `Cc1cc(=O)oc2cc(O)ccc12` [Methylumbelliferone, 4-methylumbelliferone], for which the “Glucuronide (formed)” value in [18] is recorded as “Glucuronide”.

As to `CN1CCN(CCCN2c3ccccc3Sc3ccc(C(F)(F)F)cc32)CC1` [Trifluoperazine], in series [18] (pHLM (Xenotech), HPLC), the “Glucuronide (formed)” value is “N-Glucuronide”.

Molecule `Cc1ncc2n1-c1ccc(Cl)cc1C(c1ccccc1F)=NC2` [midazolam] returned a fraction remaining at 1 h in series [16] (human, microsomes, pH 7.4) of 61.5%. The Michaelis constant (Km) in [16] (human, pH 7.4) was found to be 2.52 µM.

Values taken from paper PMC3677213 (Antiviral research, 2013).
